The values below come from ChEMBL document CHEMBL1157983, “Novel labdane diterpenes from the insecticidal plant hyptis spicigera1” (1999).

In assay [1] the test system is Ostrinia nubilalis. Kind of assay: Insecticidal activity against Ostrinia nubilalis larvae after 4 to 6 days. It is filed as functional, organism-based. In short, it runs like this:
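Samples were dissolved in 95% EtOH and mixed into agar-based meridic diet at final 5, 50 and 100 ppm. European corn borer larvae were reared on it at 25 °C, about 80% RH, with a 16:8 light:dark cycle. Mortality and larval weight were recorded every 4-6 days over the growth period. ANOVA with Tukey's multiple range test.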

For assay [2], the system named is KB. Description: Cytotoxicity against human KB cells up to 20 ug/mL after 72 hrs by SRB assay. It is filed as functional, cell-based. In short, it runs like this: (§1)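 KB (nasopharyngeal) and HCT-15 (colon) lines kept in RPMI 1640 with 10% FBS at 37 °C, 5% CO2. Log-phase cells were exposed in triplicate to 0.16-20 µg/mL of sample for 72 h. Cell density was read by sulforhodamine staining. ED50 (50% growth inhibition versus control) was estimated from a semilog plot of concentration against percent viable cells. Ellipticine served as positive control.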
For orientation: In SRB staining, fixed cells bind dye roughly in proportion to their protein.

Assay [3] deals with HCT-15. Description: Cytotoxicity against human HCT-15 cells at 20 ug/mL after 72 hrs by SRB assay. It is filed as functional, cell-based.
Assay [4] deals with KB. Kind of assay: Cytotoxicity against human KB cells after 72 hrs by SRB assay. The settings on record: read-out: ED50 (the source's name). It is filed as functional. In short, it runs like this:
as §1

For assay [5], the system named is HCT-15. Kind of assay: Cytotoxicity against human HCT-15 cells after 72 hrs by SRB assay. It is filed as functional. The note with it: HCT-15, 72 h, read-out: ED50 (the source's name). The essentials:
as §1

In brackets after ≈: the same amount, converted by molar mass. Activity calls are given as the source filed them. The calls are words filed in the database; no cut-off is given here.

`C=C1[C@H](O)C[C@H]2[C@@](C)(COC(C)=O)C[C@H](O)C[C@]2(C)[C@H]1CC/C(C)=C\COC(C)=O`: the result in assay [1] was Active. Further, the outcome in assay [2] and in assay [3] was inactive.

In the case of `C=C1[C@H](O)C[C@H]2[C@@](C)(COC(C)=O)C[C@H](O)C[C@]2(C)[C@H]1CC/C(C)=C\C=O`, the EC50 in assay [4] and in assay [5] was 11 µg/mL (≈ 29.1 µM) in each case.

Take `C=C1[C@H](O)C[C@H]2[C@@](C)(COC(C)=O)CC(=O)C[C@]2(C)[C@H]1CC/C(C)=C\CO`: the EC50 in assay [4] and in assay [5] was 11 µg/mL (≈ 29.1 µM) in each case.

For `C=C1[C@H](O)C[C@H]2[C@@](C)(COC(C)=O)C[C@H](O)C[C@]2(C)[C@H]1CC/C(C)=C\CO`, the EC50 is 19.4 µg/mL (≈ 51 µM) in assay [4] and 8.7 µg/mL (≈ 22.9 µM) in assay [5].

Turning to `C=C1[C@H](OC(C)=O)C[C@H]2[C@@](C)(COC(C)=O)C[C@H](O)C[C@]2(C)[C@H]1CC/C(C)=C\COC(C)=O`, the result in assay [2] and in assay [3] was inactive.

Regarding `C=C1[C@H](O)C[C@@H]2[C@](C)(CO)C[C@@H](O)C[C@@]2(C)[C@H]1CC/C(C)=C\CO`, the outcome in assay [2] and in assay [3] was inactive.

With `C=C1[C@H](O)C[C@H]2[C@@](C)(COC(C)=O)C[C@H](O)C[C@]2(C)[C@H]1CCC(C)=O`, the outcome in assay [2] and in assay [3] was inactive.

Take `Cc1c2ccncc2c(C)c2c1[nH]c1ccccc12` [ELLIPTECINE]: the EC50 in assay [4] was found to be 0.1 µg/mL (≈ 0.406 µM); in assay [5] it was 0.17 µg/mL (≈ 0.69 µM).
